# Reference: PubChem BioAssay
# The source made the active and inactive calls.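 Rule for the calls, unless noted: active = viability at or below 10% of carrier control in both of two separate runs; inconclusive = viability at or below 10% in only one of the two runs; inactive = the rest.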
# What was measured:
# [1] = reduced viability of SK-BR-3 breast cancer cells – cell-based, 24 h, human, pilot screen (AID 572); settings: SK-BR-3 viability, CellTiter-Glo luminescence, at 10 µM, stronger effect = lower value;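 note: compound exposure lasted between 18 and 24 h rather than exactly 24 h; 100% = carrier-treated control wells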
# [2] = HUVEC growth inhibition – cell-based, human, primary screen (AID 575;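 active = viability at or below 30% in both replicate assays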;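 note: 100% = median of untreated cell wells with 0.1% DMSO on each plate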); settings: HUVEC proliferation, CellTiter-Glo luminescence, 72 h; at 10 µM; stronger effect = lower value
# Method in brief: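 Assay system: Primary human umbilical vein endothelial cells | Quantity: 1250 cells per well | Medium: Supplemented EBM, 2% fetal bovine serum | Detection: CellTiter-Glo luminescence measuring cellular ATP | Read-out: % viability vs DMSO wells | Plate: Collagen-coated 384-well format | Times: 72 h exposure, 37 °C, 5% CO2, 30 min RT equilibration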
# [3] = H69AR cell proliferation blockers – human, duplicate replicates, primary screen (AID 580;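 active = viability at or under a set limit in both replicates, limit being median viability minus 3 SD, cut at about 48% in these data, passing the limit was not always enough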;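 note: 100% = mean luminescence of untreated wells and 0% = no signal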); settings: H69AR lung tumor cells viability, ATP luminescence, 72 h; at 10 µM; stronger effect = lower value
# [4] = MRP1 drug-resistance reversers in H69AR cells – cell-based, doxorubicin co-treatment, pilot screen (AID 601;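 active = viability loss from added drug above about 55%, and viability with drug at most 40%, in both replicates, limit read from the data, passing the limit was not always enough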); settings: CellTiter-Glo, 72 h, at 10 µM; for differential viability (reversal): stronger effect = higher value
# [5] = yeast transport mutant growth inhibition pilot in 384-well plates, post-Golgi transport modulator project (AID 636; in the data active = inhibition above about 31%); settings: absorbance 615 nm, about 18 h, stronger effect = higher value
# [6] = growth suppression of yeast trafficking mutant, preliminary HTS, modulators of trafficking downstream of Golgi apparatus project, 1536-format plate, OD 615 nm (AID 637; in the data active = inhibition above about 30%); settings: yeast transport mutant growth, absorbance 615 nm, 18 h; stronger effect = higher value
# [7] = H69AR cells + 2 uM doxorubicin, measured here: viability with 2 uM doxorubicin, stronger effect = lower value
# [8] = H69AR cells, compound alone cytotoxicity
Compound,viability [1],viability [2],viability [3],differential viability (reversal) ([4]; H69AR cells + 2 uM doxorubicin),"viability [4, 7] [%]","viability [4, 8] [%]",inhibition [5],inhibition [6]
CCN(CC)CCOC(=O)c1ccc(NC(=O)COc2cc(=O)n(CC)c3ccccc23)cc1,103% (inactive),98.3% (inactive),109% (inactive),26.6% (inactive),82.1,109,-2.86% (inactive),-10% (inactive)
O=C(CSc1nnc(-c2ccccc2Br)o1)Nc1cccc2ccccc12,89% (inactive),101% (inactive),105% (inactive),24.2% (inactive),81.2,105,0.39% (inactive),-4.43% (inactive)
Cc1ccc(-n2ncc3c(=O)n(CC(=O)N4CCCc5ccccc54)cnc32)cc1C,82% (inactive),60.5% (inactive),90.8% (inactive),-10% (inactive),101,90.8,6.08% (inactive),-2.73% (inactive)
CCN(CC)C(c1ccc(C)cc1)c1nnnn1C1CCCCC1 (stereo not drawn),64% (inactive),102% (inactive),75.5% (inactive),7% (inactive),68.5,75.5,-6.13% (inactive),-4.73% (inactive)
C=CCOC(=O)C1=C(C)NC(=O)NC1c1cn(-c2ccccc2)nc1-c1cccs1 (stereo not drawn),119% (inactive),81.9% (inactive),91% (inactive),-3.71% (inactive),94.7,91,-6.49% (inactive),1.09% (inactive)
CC(=O)N=c1sc(S(N)(=O)=O)nn1C,84% (inactive),77.6% (inactive),93.9% (inactive),21.1% (inactive),72.8,93.9,0.39% (inactive),3.17% (inactive)
CCOC(=O)c1c(C)[nH]c(C(=O)Cn2c(=O)c3c(ncn3CC)n(Cc3ccccc3)c2=O)c1C,89% (inactive),98% (inactive),85.2% (inactive),-4.88% (inactive),90.1,85.2,-6.35% (inactive),-2.73% (inactive)
CCN(C(=O)c1c(OC)cccc1OC)c1nnc(-c2cccnc2)s1,95% (inactive),87.7% (inactive),92.7% (inactive),1.89% (inactive),90.8,92.7,-5.81% (inactive),-7.82% (inactive)
COCCCNC(=O)CCCn1c(=O)c2ccccc2n(CC(=O)Nc2c(C)cccc2C)c1=O,99% (inactive),97.6% (inactive),93.1% (inactive),4.87% (inactive),88.2,93.1,-1.69% (inactive),-1.31% (inactive)
CNC(=O)OC(C)CNS(=O)(=O)c1ccc(C)cc1 (stereo not drawn),60% (inactive),106% (inactive),97% (inactive),6.22% (inactive),90.8,97,-7.4% (inactive),0.55% (inactive)
COc1ccccc1CNC(=O)Nc1cccs1,126% (inactive),63.8% (inactive),72.1% (inactive),5.65% (inactive),66.5,72.1,-0.78% (inactive),4.1% (inactive)
COc1ccc(C)cc1-n1nnnc1SC/C(O)=C(\C#N)c1nc2ccccc2[nH]1,96% (inactive),86.6% (inactive),85.2% (inactive),-13.1% (inactive),98.4,85.2,-4.11% (inactive),1.27% (inactive)
CCOc1ccc(-c2cc(C(=O)N3CCN(c4ccccn4)CC3)c3ccccc3n2)cc1,127% (inactive),43.5% (inactive),12.5% (active),-66.7% (inactive),79.2,12.5,0.13% (inactive),-0.49% (inactive)
O=C(CCNS(=O)(=O)c1ccc(Br)s1)N1CCCCC1,90% (inactive),107% (inactive),94.2% (inactive),7.65% (inactive),86.5,94.2,-6.03% (inactive),-4.19% (inactive)
COC(=O)c1cc(S(=O)(=O)N2CCOCC2)c(N2CCOCC2)cc1N1CCOCC1,124% (inactive),102% (inactive),85.5% (inactive),13.4% (inactive),72.1,85.5,-0.14% (inactive),-2.91% (inactive)
O=C(NCC1CCCO1)c1cc(-c2ccncc2)nc2ccc(S(=O)(=O)N3CCOCC3)cc12 (stereo not drawn),106% (inactive),111% (inactive),95.8% (inactive),8.86% (inactive),87,95.8,-7.87% (inactive),4.18% (inactive)
CCc1nnc(NC(=O)CSc2nc(-c3ccc(OC)cc3)ns2)s1,110% (inactive),101% (inactive),93.1% (inactive),-0.64% (inactive),93.7,93.1,-5.07% (inactive),0.91% (inactive)
O=C(CSCc1ccc(F)cc1)NC1CCCC1,137% (inactive),108% (inactive),95.8% (inactive),13.6% (inactive),82.2,95.8,-3.9% (inactive),4.1% (inactive)
COc1ccc(CC(=O)Nc2c3c(nn2-c2cccc(Cl)c2)CS(=O)C3)cc1 (stereo not drawn),111% (inactive),95.6% (inactive),104% (inactive),14.5% (inactive),89.5,104,-2.73% (inactive),-1.97% (inactive)
Cc1nnc(SCc2cccc(Oc3ccccc3)c2)n1N,74% (inactive),89.3% (inactive),99.6% (inactive),5.25% (inactive),94.4,99.6,-5.89% (inactive),6.18% (inactive)
CCN1CCc2c(C#N)c(N3CCCCC3)nc(NCc3ccccc3)c2C1,103% (inactive),2.17% (active),16.3% (active),-10.1% (inactive),26.4,16.3,-4.4% (inactive),16.6% (inactive)
COc1cc(CO)cc(-c2cc(CO)cc(OC)c2OC)c1OC,82% (inactive),95.8% (inactive),92.5% (inactive),1.68% (inactive),90.9,92.5,-8.67% (inactive),-6.91% (inactive)
O=C(Nc1ncnc2sc3c(c12)CCC3)c1ccco1,81% (inactive),94% (inactive),80.1% (inactive),-2.91% (inactive),83,80.1,-4.73% (inactive),0.55% (inactive)

Compound,viability [1],viability [2],viability [3],differential viability (reversal) ([4]; H69AR cells + 2 uM doxorubicin),"viability [4, 7] [%]","viability [4, 8] [%]",inhibition [5],inhibition [6]
Cc1cc(C(=O)NCc2cccnc2)no1,77% (inactive),108% (inactive),99.2% (inactive),6.27% (inactive),93,99.2,-4.52% (inactive),1.61% (inactive)
COc1ccc(OC)c(S(=O)(=O)Nc2ccc(O)c3ccccc23)c1,6% (active),3.38% (active),1.73% (active),-0.325% (inactive),2.06,1.73,-2.5% (inactive),-5.33% (inactive)
CCOC(=O)c1c(C)[nH]c(C)c1C(=O)COC(=O)CNC(=O)c1ccc(OCC)cc1,96% (inactive),77.9% (inactive),88.3% (inactive),4.05% (inactive),84.2,88.3,-2.34% (inactive),-0.66% (inactive)
Cc1nnc2c3ccccc3c(-c3ccccc3)nn12,88% (inactive),100% (inactive),68.1% (inactive),42.8% (inactive),25.3,68.1,-6.49% (inactive),3.27% (inactive)
CCc1ccccc1N1C(=O)C2CC(C)=C(C)CC2C1=O (stereo not drawn),89% (inactive),104% (inactive),103% (inactive),18% (inactive),84.7,103,-5.73% (inactive),0% (inactive)
COc1ccc(-c2nnc(SC(C)C(=O)Nc3nccs3)n2-c2ccccc2)cc1OC (stereo not drawn),105% (inactive),83.5% (inactive),86.8% (inactive),-0.545% (inactive),87.4,86.8,-0.96% (inactive),3.87% (inactive)
COc1ccc(S(=O)(=O)N2CCN(S(=O)(=O)c3ccc4c(c3)OCCO4)CC2)cc1C,101% (inactive),109% (inactive),88.2% (inactive),17.5% (inactive),70.7,88.2,-5.33% (inactive),1.09% (inactive)
Cc1nnc(SCc2nnc(-c3ccccc3Br)o2)n1-c1ccccc1,86% (inactive),87.5% (inactive),90.2% (inactive),-3.37% (inactive),93.6,90.2,0.41% (inactive),0% (inactive)
Cc1cc(Nc2ccccc2)n(-c2ccccc2)n1,123% (inactive),94.3% (inactive),101% (inactive),5.72% (inactive),95.6,101,-1.1% (inactive),-6.61% (inactive)
CC(C)n1c(NCc2c[nH]c3ccccc23)nc2ccccc21,91% (inactive),79.6% (inactive),74.8% (inactive),-3.61% (inactive),78.4,74.8,-9.45% (inactive),-5.16% (inactive)
COc1cc(NC2c3ccccc3C(=O)N2c2ccc(C)cn2)cc(OC)c1OC (stereo not drawn),90.5% (inactive),85.5% (inactive),88.7% (inactive),3.73% (inactive),85,88.7,-1.41% (inactive),1.17% (inactive)
Nc1ncnc2nc(Sc3ccc(Cl)cc3)[nH]c12,99% (inactive),96.1% (inactive),98.6% (inactive),7.52% (inactive),91.1,98.6,0.52% (inactive),4.59% (inactive)
O=C(Nc1cc(C(F)(F)F)ccc1N1CCCC1)c1ccc2c(c1)OCO2,72% (inactive),92.9% (inactive),98% (inactive),0.92% (inactive),97.1,98,-6.99% (inactive),-5.09% (inactive)
Cc1cccn2c(=O)c3cc(C#N)c(=NC(=O)c4ccncc4)n(Cc4ccco4)c3nc12,110% (inactive),64.1% (inactive),67% (inactive),15.3% (inactive),51.7,67,-1.58% (inactive),7.74% (inactive)
Cc1nn(Cc2ccccc2)c2c1C(c1ccncc1)C(C#N)=C(N)O2 (stereo not drawn),96% (inactive),86% (inactive),85% (inactive),-2.68% (inactive),87.7,85,-4.8% (inactive),-3.27% (inactive)
Cc1cc(NS(=O)(=O)c2ccc(NC(=O)Nc3ccc4c(c3)OCO4)cc2)no1,80% (inactive),101% (inactive),92.6% (inactive),-0.555% (inactive),93.2,92.6,-6.49% (inactive),0.55% (inactive)
Cc1cc(NC(=O)c2cnn3c(C(F)F)cc(C4CC4)nc23)no1,131% (inactive),79.6% (inactive),82.4% (inactive),-12.8% (inactive),95.1,82.4,-1.43% (inactive),3.11% (inactive)
Cc1cn(C2CC3OCC3O2)c(=O)[nH]c1=O (stereo not drawn),101% (inactive),110% (inactive),94.2% (inactive),-4.39% (inactive),98.5,94.2,-7.12% (inactive),-16.2% (inactive)
CCOc1cc(C(=O)Nc2c3c(nn2C(C)(C)C)CS(=O)C3)cc(OCC)c1OCC (stereo not drawn),103% (inactive),96.7% (inactive),101% (inactive),7.14% (inactive),93.7,101,-1.04% (inactive),-7.54% (inactive)
CCC1(C)Cc2c(sc3nc(SCC(=O)O)[nH]c(=O)c23)CO1 (stereo not drawn),111% (inactive),107% (inactive),94.1% (inactive),14.5% (inactive),79.6,94.1,-1.6% (inactive),-10% (inactive)
Cn1c(=O)[nH]c(=O)c2c1nc(N1CCOCC1)n2CC(O)COc1ccc2ccccc2c1 (stereo not drawn),70% (inactive),88.7% (inactive),88.3% (inactive),-1.6% (inactive),89.9,88.3,-6.58% (inactive),-1.82% (inactive)
CCN1C(=O)C2(C(C#N)=C(N)Oc3n[nH]c(C(C)C)c32)c2ccccc21 (stereo not drawn),113% (inactive),103% (inactive),89.2% (inactive),-1.03% (inactive),90.2,89.2,-8.9% (inactive),-0.81% (inactive)
COc1ccccc1CC(=O)NCC1CCCO1 (stereo not drawn),110% (inactive),113% (inactive),99% (inactive),8.34% (inactive),90.7,99,-8.13% (inactive),-4.55% (inactive)
